These results are taken from article PMC10242637 (Saudi Pharmaceutical Journal : SPJ, 2023).

The subject of series [1] is fibroblasts NCTC cells (clone 929). The series can be described thus: Cytotoxicity against mammalian cells. In kind it is cell-based. To be noted: for CC50: read-out: CC50 NCTC, NCTC cells (clone L929), 48 h, MTT; for SI (Selective Index): ratio between CC50 (NCTC) and IC50 (amastigote - TCA). In short, it runs like this:
(§1)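 NCTC clone 929 fibroblasts were seeded at 6 × 10^4 cells/well and exposed to test compound (200 to 1.5 μM, 1:2 dilutions) for 48 h at 37 °C in 5% CO2, with 0.5% v/v DMSO final. Viability was read by MTT at 570 nm, and CC50 was taken from sigmoid dose–response curves. SI = CC50 divided by the amastigote IC50. Two independent runs, each in duplicate.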

A short description of series [2]: Cytotoxicity against mammalian cells. The class given is cell-based. To be noted: mouse, NCTC clone 929 (L929) fibroblasts. In short, it runs like this:
as §1

The test system of series [3] is T. cruzi trypomastigotes (Y strain). Description: Anti-trypomastigote assay. The class given is cell-based. To be noted: Trypanosoma cruzi, 24 h, read-out: IC50 (µM ± SD) T.c.T. The method in brief:
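Y-strain trypomastigotes at 1 × 10^6 cells/well in RPMI 1640 were exposed to test compound (150 to 1.1 μM, 1:2 dilutions) for 24 h at 37 °C in 5% CO2, with 0.5% v/v DMSO final. Resazurin (0.011% v/v) was then added for 24 h and absorbance read at 570 nm. IC50 came from non-linear regression against untreated parasites as 100% viability. Two independent runs, each in duplicate.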

Series [4] in a line: Calculation of physicochemical properties and descriptors. To be noted: 2b over the neutral analogue 2c; from calculated LogS7.4.

For orientation: CC50 means the concentration giving 50% cytotoxicity. By IC50 is commonly meant the midpoint of a concentration-inhibition curve.

In the case of “(2E)-3-(4-hydroxy-3-methoxyphenyl)-1-(4-phenylpiperazin-1-yl)prop-2-en-1-one”, in series [1], the CC50 is over 200 µM.

In turn, `COc1cc(/C=C/C(=O)N2CCN(Cc3ccccc3)CC2)ccc1O` [2a, (2E)-1-(4-benzylpiperazin-1-yl)-3-(4-hydroxy-3-methoxyphenyl)prop-2-en-1-one] yielded a CC50 at 48 h in series [2] of over 200 µM. Also, the IC50 in series [3] was over 150 µM.

In series [2], `O=C(c1ccc(Cl)cc1)N1CCN(Cc2ccccc2)CC1` [1 g, 1‐benzyl‐4‐(4‐chlorobenzoyl)piperazine] gave a CC50 at 48 h of over 200 µM. Also, in series [3], the IC50 is over 150 µM.

Regarding “(3,4-dihydroxyphenyl)-(4-phenylpiperazin-1-yl)methanone [1d]”, in series [1], the “SI (Selective Index)” value is over 5.7 and the CC50 was over 200 µM.

Consider `COc1ccc(C(=O)N2CCC(Cc3ccccc3)CC2)cc1` [1c, 4-Benzyl-1-(4-methoxybenzoyl)piperidine], for which the CC50 at 48 h in series [2] is over 200 µM. In addition, the IC50 in series [3] was 65.3 ± 2.3 µM.

In the case of “(4-methoxyphenyl)(4-phenylpiperazin-1-yl)methanone [1f]”, the CC50 in series [1] was over 200 µM.

On to `COc1cc(C(=O)N2CCN(Cc3ccccc3)CC2)ccc1O` [1a, (4-Benzylpiperazin-1-yl)(4-hydroxy-3-methoxyphenyl)methanone], for which the CC50 at 48 h in series [2] is over 200 µM. In addition, in series [1], the “SI (Selective Index)” value is over 5.6. Moreover, the IC50 in series [3] was over 150 µM.

In turn, `COc1ccc(C(=O)N2CCN(Cc3ccccc3)CC2)cc1` [1b, (4-Benzylpiperazin-1-yl)(4-methoxyphenyl)methanone] returned a CC50 at 48 h in series [2] of over 200 µM. For the same molecule, the IC50 in series [3] is over 150 µM.

In the case of “(4-hydroxy-3-methoxyphenyl)(4-phenylpiperazin-1-yl)methanone [1e]”, in series [1], the CC50 is over 200 µM.

In the case of “(2E)-1-(1-benzylpiperidin-4-yl)-3-(4-methoxyphenyl)prop-2-en-1-one [2c]”, in series [1], the “SI (Selective Index)” value is over 11.2 and the CC50 was over 200 µM.

In series [2], `O=C(Cn1ccnc1[N+](=O)[O-])NCc1ccccc1` [BZN, Benznidazole, reference compound] gave a CC50 at 48 h of over 200 µM. Further, the “SI (Selective Index)” value in series [1] was over 40. The IC50 in series [3] stood at 12.3 ± 3.3 µM.

On to “(2E)-3-(3,4-dihydroxyphenyl)-1-(4-phenylpiperazin-1-yl)prop-2-en-1-one [2d]”, for which, in series [1], the “SI (Selective Index)” value is on record as 2.8 and the CC50 was 57.2 ± 2 µM.

`COc1ccc(/C=C/C(=O)N2CCN(Cc3ccccc3)CC2)cc1` [2b, (2E)-1-(4-benzylpiperazin-1-yl)-3-(4-methoxyphenyl) prop-2-en-1-one] yielded a CC50 at 48 h in series [2] of over 200 µM. Further, in series [1], the “SI (Selective Index)” value is over 7. Moreover, in series [4], the “increase in LogS7.4 value” is on record as 1.3 log unit. For the same molecule, in series [3], the IC50 is over 150 µM.
